{"data": "Measured values pooled from the literature", "TEC": "Tyrosine-protein kinase Tec (TEC, Homo sapiens, UniProt P42680)", "TEC phosphorylated": "Tyrosine-protein kinase Tec, phosphorylated (TEC, Homo sapiens, UniProt P42680)"}
{"SMILES": "CCOc1cc(-c2nncn2C)ccc1Nc1ncc2cc(C)nc(NCC(C)(C)C)c2n1", "target": "TEC", "effect on": "cell-free assay", "technique": "TR-FRET", "concentration": "1 µM", "quantity": "inhibition", "value": "≤ 15%"}
{"SMILES": "CNC(=O)c1cc(Oc2ccc(NC(=O)Nc3ccc(Cl)c(C(F)(F)F)c3)cc2)ccn1", "target": "TEC", "effect on": "cell-free assay", "concentration": "0.5 µM", "quantity": "remaining signal", "value": "101%"}
{"SMILES": "Nc1c(C(=O)NCc2ccc(C(=O)NCCCC3CCCCC3)cc2)cnn1-c1ccccc1", "target": "TEC", "effect on": "cell-free assay", "technique": "competition with immobilised ligand", "concentration": "0.1 µM", "quantity": "remaining binding", "value": "100%"}
{"SMILES": "O=C(Nc1cnn(-c2csc(C(=O)NC3COC3)c2)c1)Nc1ccccc1Cl", "target": "TEC", "effect on": "enzyme activity", "mode": "inhibitor", "concentration": "5 µM", "quantity": "remaining activity", "value": "97.2%"}
{"SMILES": "CC(C)(C)c1nc2c(s1)c1nc(N)ncc1c1ccc(NS(=O)(=O)c3c(F)cccc3F)c(F)c12", "target": "TEC", "effect on": "enzyme activity", "mode": "inhibitor", "technique": "radiometric", "concentration": "1 µM", "quantity": "remaining activity", "value": "87%"}
{"SMILES": "Cc1ccc(C(=O)NCc2ccsc2)cc1C#Cc1cn(C(C)C)c2ncnc(N)c12", "target": "TEC phosphorylated", "effect on": "enzyme activity", "mode": "inhibitor", "concentration": "1 µM", "quantity": "activity vs control", "value": "107%"}
{"SMILES": "CN(C)C(=O)Cn1cc(-c2nc(C3(c4ccc(-c5cnc(N)nc5)cc4)CC3)no2)cn1", "target": "TEC", "effect on": "binding", "technique": "competition with immobilised ligand", "concentration": "1 µM", "quantity": "remaining binding", "value": "93%"}
{"SMILES": "CCN(CC)c1ccc(C2=NNC(=O)CC2C)cc1[N+](=O)[O-] (centres unmarked)", "target": "TEC phosphorylated", "effect on": "enzyme activity", "mode": "inhibitor", "concentration": "10 µM", "quantity": "remaining activity", "value": "64%"}
{"SMILES": "O=C(Nc1cnn(-c2csc(C(=O)NC3COC3)c2)c1)Nc1c(F)cccc1Cl", "target": "TEC", "effect on": "enzyme activity", "mode": "inhibitor", "concentration": "5 µM", "quantity": "remaining activity", "value": "97.7%"}
{"SMILES": "CN(c1ccnc(CNc2nc(Nc3ccc4c(c3)CC(=O)N4)ncc2C(F)(F)F)n1)S(C)(=O)=O", "target": "TEC", "effect on": "cell-free assay", "technique": "competition with immobilised ligand", "concentration": "1 µM", "quantity": "remaining binding", "value": "100%"}
{"SMILES": "CC/C(=N\\NC(=O)NCc1cccc(O)c1)c1ccc(O)c(C)c1O", "target": "TEC", "effect on": "enzyme activity", "mode": "inhibitor", "concentration": "0.1 µM", "quantity": "inhibition", "value": "0.2%"}
{"SMILES": "c1nc2c(Nc3ccc4c(c3)OCCO4)nc(Nc3ccc4c(c3)OCCO4)nc2[nH]1", "target": "TEC", "effect on": "enzyme activity", "mode": "inhibitor", "concentration": "10 µM", "quantity": "activity vs control", "value": "2.5%"}
{"SMILES": "N#CCCc1ccc2c(c1)-c1[nH]c3ccc([N+](=O)[O-])cc3c1CC(=O)N2", "target": "TEC", "effect on": "cell-free assay", "concentration": "0.5 µM", "quantity": "remaining signal", "value": "120%"}
{"SMILES": "O=C(N[C@@H](C1CC1)C(F)(F)F)c1cc(-c2cnn3cc(-c4ccc(F)cc4)cnc23)cs1", "target": "TEC", "effect on": "enzyme activity", "mode": "inhibitor", "technique": "radiometric", "concentration": "40 nM", "quantity": "inhibition", "value": "0%"}
{"SMILES": "CC(=O)N1CCC(c2ccc(C(=O)NC(=N)N)cc2C(F)(F)F)CC1", "target": "TEC", "effect on": "binding", "technique": "competition with immobilised ligand", "concentration": "1 µM", "quantity": "remaining binding", "value": "100%"}
{"SMILES": "C[S+]([O-])c1ccc(-c2nc(-c3ccncc3)c(-c3ccc(F)cc3)[nH]2)cc1 (centres unmarked)", "target": "TEC", "effect on": "cell-free assay", "concentration": "0.5 µM", "quantity": "remaining signal", "value": "113%"}
{"SMILES": "O=C(O)[C@@H]1[C@@H](Cn2nnc3ccccc3c2=O)CC[C@H]1C(=O)c1ccc(OCCC2CCOCC2)cc1", "target": "TEC", "effect on": "binding", "technique": "competition with immobilised ligand", "concentration": "1 µM", "quantity": "remaining binding", "value": "95%"}
{"SMILES": "Cc1cc(NC(=O)c2cccc3cc(-c4cccc5[nH]nc(N)c45)ccc23)ccc1F", "target": "TEC phosphorylated", "effect on": "enzyme activity", "mode": "inhibitor", "concentration": "0.1 µM", "quantity": "activity vs control", "value": "90%"}
{"SMILES": "C[C@@H]1CN(c2cc(-c3nn(C)c4ccc(OC5(C)CC5)cc34)ncn2)C[C@H](C)O1", "target": "TEC", "effect on": "cell-free assay", "technique": "competition with immobilised ligand", "concentration": "1 µM", "quantity": "remaining binding", "value": "100%"}
{"SMILES": "Cc1ccc(C(=O)Nc2ccc(CN3CCN(C)CC3)c(C(F)(F)F)c2)cc1C#Cc1cnc2cccnn12", "target": "TEC", "effect on": "enzyme activity", "concentration": "23.5 nM", "quantity": "remaining activity", "value": "84%"}
